Assay results from ChEMBL document CHEMBL1125286, “Zatosetron, a potent, selective, and long-acting 5HT3 receptor antagonist: synthesis and structure-activity relationships” (J Med Chem, 1992).

Key:
[1] = molecular target: T1, Serotonin 3 (5-HT3) receptor (Rattus norvegicus) (UniProt P35563+Q9JJ16); test: 5-hydroxytryptamine 3 receptor antagonistic activity measured by inhibition of 5-HT-induced bradycardia (iv administration 10 ug/kg dose in urethane-anesthetized rats); format: functional, organism-based
In short: (§1)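 Urethane-anesthetized rats. First 5HT challenge 30 μg/kg iv gives a transient bradycardia. Once heart rate is back at steady state (≤5 min), test compound or saline goes in via the femoral vein. 5HT 30 μg/kg iv is repeated 15 min later. % inhibition is the difference between first and second bradycardia at peak, each animal its own control. Means ± SEM, groups of 3–16 rats.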

[2] = molecular target: T1, Serotonin 3 (5-HT3) receptor (Rattus norvegicus); test: Compound was tested for the inhibition of 5-HT-induced bradycardia after peroral administration of 0.03 mg/kg at 3 hours in urethane-anesthetized rats; format: functional, organism-based; design: dose 0.03 mg/kg; conditions: at 0.03 mg/kg
In short: (§2)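 Duration study. Antagonist or vehicle is given by oral gavage to conscious rats. Rats are then urethane-anesthetized, surgically prepared and challenged with 5HT 0.03 mg/kg iv at the stated time after dosing. Peak inhibition of bradycardia is measured against vehicle-treated controls. Means ± SEM, groups of 3–11 rats.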

[3] = molecular target: T1, Serotonin 3 (5-HT3) receptor (Rattus norvegicus); test: Inhibition of 5-HT-induced bradycardia by 5-hydroxytryptamine 3+; format: functional
[4] = molecular target: T1, Serotonin 3 (5-HT3) receptor (Rattus norvegicus); test: 5-hydroxytryptamine 3 receptor antagonistic activity was measured by the inhibition of 5H+ T-induced bradycardia after iv administration of 3 ug/kg dose in urethane-anesthetized rats; format: functional, organism-based
In short: (§3)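 Urethane-anesthetized rats; antagonist or saline given iv via femoral vein after heart rate settled (≤5 min) from an initial 5HT challenge (30 µg/kg iv). 5HT was given again 15 min later. Peak bradycardia measured, each rat its own control; % inhibition = difference between first and second responses. Groups of 3–16 rats, means ± SEM.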

[5] = test system: Serotonin 3 receptor (Cavia porcellus); test: In vitro binding affinity was measured for 5-hydroxytryptamine 3 receptor in the guinea pig ileum.
[6] = molecular target: T1, Serotonin 3 (5-HT3) receptor (Rattus norvegicus); test: Compound was tested for the inhibition of 5-HT-induced bradycardia after peroral administration of 0.03 mg/kg at 1 hour in urethane-anesthetized rats; format: functional, organism-based; design: dose 0.03 mg/kg; conditions: at 0.03 mg/kg; in short: as §2
[7] = molecular target: T1, Serotonin 3 (5-HT3) receptor (Rattus norvegicus); test: Compound was tested for the inhibition of 5-HT-induced bradycardia after peroral administration in urethane-anesthetized rats
[8] = molecular target: T1, Serotonin 3 (5-HT3) receptor (Rattus norvegicus); test: Compound was tested for the inhibition of 5-HT-induced bradycardia after peroral administration of 0.03 mg/kg at 6 hours in urethane-anesthetized rats; format: functional, organism-based; design: dose 0.03 mg/kg; conditions: at 0.03 mg/kg; in short: as §2
[9] = molecular target: T1, Serotonin 3 (5-HT3) receptor (Rattus norvegicus); test: Compound was tested for the inhibition of 5-HT-induced bradycardia after peroral administration of 0.3 mg/kg at 0.5 hours in urethane-anesthetized rats; format: functional, organism-based; design: dose 0.3 mg/kg; conditions: at 0.3 mg/kg; in short: as §2
[10] = molecular target: T1, Serotonin 3 (5-HT3) receptor (Rattus norvegicus); test: 5-hydroxytryptamine 3 receptor antagonistic activity was measured by the inhibition of 5H+ T-induced bradycardia after iv administration of 1 ug/kg dose in urethane-anesthetized rats; format: functional, organism-based; in short: as §1
[11] = molecular target: T1, Serotonin 3 (5-HT3) receptor (Rattus norvegicus); test: Compound was tested for the inhibition of 5-HT-induced bradycardia after peroral administration of 0.3 mg/kg at 3 hours in urethane-anesthetized rats; format: functional, organism-based; design: dose 0.3 mg/kg; conditions: at 0.3 mg/kg; in short: as §2
[12] = molecular target: T1, Serotonin 3 (5-HT3) receptor (Rattus norvegicus); test: Compound was tested for the inhibition of 5-HT-induced bradycardia after peroral administration of 0.3 mg/kg at 1 hour in urethane-anesthetized rats; format: functional, organism-based; design: dose 0.3 mg/kg; conditions: at 0.3 mg/kg; in short: as §2
[13] = molecular target: T1, Serotonin 3 (5-HT3) receptor (Rattus norvegicus); test: 5-hydroxytryptamine 3 receptor antagonistic activity was measured by the inhibition of 5H+ T-induced bradycardia after po administration of 1000 ug/kg dose in urethane-anesthetized rats; format: functional, organism-based
In short: (§4)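 Fasted rats dosed by gavage (5 mL/kg) with compound or distilled-water vehicle. Urethane anesthesia and surgical preparation 15–20 min before challenge. 5HT 0.03 mg/kg iv given 1 h after dosing. Peak bradycardia is compared with vehicle-treated controls. Means ± SEM, groups of 3–11 rats.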

[14] = molecular target: T1, Serotonin 3 (5-HT3) receptor (Rattus norvegicus); test: Compound was tested for the inhibition of 5-HT-induced bradycardia after peroral administration of 0.3 mg/kg at 6 hours in urethane-anesthetized rats; format: functional, organism-based; design: dose 0.3 mg/kg; conditions: at 0.3 mg/kg; in short: as §2
[15] = molecular target: T1, Serotonin 3 (5-HT3) receptor (Rattus norvegicus); test: 5-hydroxytryptamine 3 receptor antagonistic activity was measured by the inhibition of 5H+ T-induced bradycardia after po administration of 100 ug/kg dose in urethane-anesthetized rats; format: functional, organism-based; in short: as §4
[16] = molecular target: T1, Serotonin 3 (5-HT3) receptor (Rattus norvegicus); test: 5-hydroxytryptamine 3 receptor antagonistic activity as inhibition of 5-HT-induced bradycardia after iv administration of 100 ug/kg dose in urethane-anesthetized rats; format: functional, organism-based; in short: as §1
[17] = molecular target: T1, Serotonin 3 (5-HT3) receptor (Rattus norvegicus); test: Compound was tested for the inhibition of 5-HT-induced bradycardia after peroral administration of 1000 ug/kg dose in urethane-anesthetized rats; format: functional, organism-based; in short: as §4
[18] = molecular target: T1, Serotonin 3 (5-HT3) receptor (Rattus norvegicus); test: Compound was tested for the inhibition of 5-HT-induced bradycardia after peroral administration of 10 mg/kg at 3 hours in urethane-anesthetized rats; format: functional, organism-based; design: dose 10 mg/kg; conditions: at 10 mg/kg; in short: as §2
[19] = molecular target: T1, Serotonin 3 (5-HT3) receptor (Rattus norvegicus); test: Compound was tested for the inhibition of 5-HT-induced bradycardia after intravenous administration of 1 ug/kg dose in urethane-anesthetized rats; format: functional, organism-based; in short: as §3
[20] = molecular target: T1, Serotonin 3 (5-HT3) receptor (Rattus norvegicus); test: Compound was tested for the inhibition of 5-HT-induced bradycardia after peroral administration of 10 mg/kg at 1 hour in urethane-anesthetized rats; format: functional, organism-based; design: dose 10 mg/kg; conditions: at 10 mg/kg; in short: as §2

Row | Structure (SMILES) | inhibition [1] | inhibition [2] | ED50 [3] | inhibition [4] | -Log KB [5] | inhibition [6] | ED50 [7] | inhibition [8] | inhibition [9] | inhibition [10] | inhibition [11] | inhibition [12] | inhibition [13] | inhibition [14] | inhibition [15] | inhibition [16] | inhibition [17] | inhibition [18] | inhibition [19] | inhibition [20]
1 | CN1[C@@H]2CC[C@H]1C[C@@H](OC(=O)c1cc(Cl)cc3c1OC(C)(C)C3)C2 | 82.7% | 58% | 0.0046 mg/kg | 19.3% | 7.92 | 86.2% | 0.0088 mg/kg | 20.6% |  |  |  |  |  |  |  |  |  |  |  | 
2 | CC1Cc2cc(Cl)cc(C(=O)OC3CC4CCC(C3)N4C)c2O1 (stereo not given) | 69% |  | 0.0042 mg/kg | 50.8% | 7.88 |  | 0.179 mg/kg |  | 92.6% | 5.6% | 60.5% | 66.2% | 94.7% | 0% | 33.1% |  |  |  |  | 
3 | Cc1cc2c(c(C(=O)OC3CC4CCC(C3)N4C)c1)OC(C)C2 (stereo not given) | 66.7% |  | 0.0126 mg/kg | 14.4% | 7.32 |  | 5.17 mg/kg |  |  |  |  |  |  |  |  | 78.2% | 11.6% | 0% | 3.3% | 74.8%
